Results collected from several papers.
Lines come from different studies, so protocols differ.
Sialidase-2: Sialidase-2 (Homo sapiens, UniProt Q9Y3R4)
FABP4: Fatty acid-binding protein, adipocyte (FABP4, Homo sapiens, UniProt P15090)
ACHE: Acetylcholinesterase (ACHE, Homo sapiens, UniProt P22303)

The IC50 of `O=C(O)C1=C[C@H](O)[C@@H](n2cc(-c3ccc(-c4ccccc4)cc3)nn2)[C@H]([C@H](O)[C@H](O)CO)O1` is reported as 270 µM (Sialidase-2; enzyme activity; inhibitor).
For `NS(=O)(=O)C(F)(F)C(F)(F)C(F)(F)C(F)(F)C(F)(F)C(F)(F)C(F)(F)C(F)(F)F`, the IC50 was 17 µM (FABP4; ligand displacement; fluorescence; pH 7.5).
For `COc1ccc(C=Nc2ccc(SCc3cc(=O)c(O)co3)cc2)cc1`, the IC50 was 20.5 µM (ACHE; enzyme activity; inhibitor; Ellman).
`CCCCCCN[C@H]1[C@H]([C@H](O)[C@H](O)CO)OC(C(=O)O)=C[C@@H]1O` gave an IC50 of 16 µM (Sialidase-2; enzyme activity; inhibitor).
`O=C(O)C(F)(F)C(F)(F)C(F)(F)F` gave an IC50 of 2840 µM (FABP4; ligand displacement; fluorescence; pH 7.5).
`COc1cccc(C=Nc2ccc(SCc3cc(=O)c(O)co3)cc2)c1` gave an IC50 of 19.9 µM (ACHE; enzyme activity; inhibitor; Ellman).
With `CCCCCc1cn([C@H]2[C@H]([C@H](O)[C@H](O)CO)OC(C(=O)O)=C[C@@H]2O)nn1` the IC50 was greater than 500 µM (Sialidase-2; enzyme activity; inhibitor).
The IC50 of `O=c1cc(CSc2ccc(N=Cc3ccc(F)cc3)cc2)occ1O` is reported as 1.44 µM (ACHE; enzyme activity; inhibitor; Ellman).
For `CC(C)C[C@H](NC(=O)[C@H](CO)NC(=O)[C@@H](NC(=O)[C@@H]1CCCN1C(=O)[C@@H](N)CCCCN)C(C)C)C(=O)N[C@@H](CO)C(=O)N[C@@H](Cc1ccc(O)cc1)C(=O)N[C@@H](CCCNC(=N)N)C(=O)NCC(=O)NCC(=O)N[C@H](CC(C)C)C(=O)NCC(=O)N[C@H](C)C(=O)N[C@H](CO)C(=O)N[C@H](Cc1c[nH]c2ccccc12)C(=O)N[C@H](Cc1c[nH]cn1)C(=O)N[C@H](CCCNC(=N)N)C(=O)N[C@@H](Cc1ccc2ccccc2c1)C(=O)N[C@@H](CCCNC(=N)N)C(=O)N[C@@H](CCCNC(=N)N)C(N)=O`, the IC50 was 0.76 µM (C-X-C chemokine receptor type 4 (CXCR4, Homo sapiens, UniProt P61073); ligand displacement in cells; fluorescence).
`C=CCc1ccc(O)c(-c2cc(CC=C)ccc2O)c1` has an IC50 of greater than 100 µM (Dipeptidyl peptidase 4 (DPP4, Homo sapiens, UniProt P27487); enzyme activity; inhibitor; fluorescence).
The IC50 of `CC(C)CCN[C@H]1[C@H]([C@H](O)[C@H](O)CO)OC(C(=O)O)=C[C@@H]1O` is reported as 70 µM (Sialidase-2; enzyme activity; inhibitor).
`COC(=O)[C@H](C)NC(=O)COc1c(NC(C)=O)cc(-c2nc3ccccc3s2)cc1OC` has an IC50 of greater than 280 µM (ACHE; enzyme activity; inhibitor; Ellman).
The IC50 of `CC(C)CNC(=O)N[C@H]1[C@H]([C@H](O)[C@H](O)CO)OC(C(=O)O)=C[C@@H]1O` is reported as 30 µM (Sialidase-2; enzyme activity; inhibitor).
`O=c1cc(CSc2ccc(N=Cc3ccc(C(F)(F)F)cc3)cc2)occ1O` has an IC50 of 13.3 µM (ACHE; enzyme activity; inhibitor; Ellman).
`COc1cc(-c2nc3ccccc3s2)cc(NC(C)=O)c1OCC(=O)N[C@H](Cc1ccccc1)C(=O)O` gave an IC50 of greater than 246 µM (ACHE; enzyme activity; inhibitor; Ellman).
The IC50 of `O=c1cc(CSc2ccc(N=Cc3ccccc3)cc2)occ1O` is reported as 8.26 µM (ACHE; enzyme activity; inhibitor; Ellman).
For `CC(=O)c1c(C)c2cnc(Nc3ccc(C4CCN(CCS(C)(=O)=O)CC4)cn3)nc2n(C2CCCC2)c1=O`, the IC50 was greater than 0.75 µM (Cyclin-dependent kinase 9 (CDK9, Homo sapiens, UniProt P50750); enzyme activity; inhibitor; mobility shift).
The IC50 of `CCCCCC(=O)N[C@H]1[C@H]([C@H](O)[C@H](O)CO)OC(C(=O)O)=C[C@@H]1O` is reported as 8 µM (Sialidase-2; enzyme activity; inhibitor).
The IC50 of `O=c1cc(CSc2ccc(N=Cc3ccccc3C(F)(F)F)cc2)occ1O` is reported as 8.05 µM (ACHE; enzyme activity; inhibitor; Ellman).
`CC(=O)N(C)[C@H]1[C@H]([C@H](O)[C@H](O)CO)OC(C(=O)O)=C[C@@H]1O` has an IC50 of greater than 500 µM (Sialidase-2; enzyme activity; inhibitor).
For `COc1cc(-c2nc3ccccc3s2)cc(NC(C)=O)c1OCC(=O)N[C@@H](CC(C)C)C(=O)O`, the IC50 was greater than 264 µM (ACHE; enzyme activity; inhibitor; Ellman).
`O=C(O)C(F)(F)C(F)(F)C(F)(F)C(F)(F)C(F)(F)C(F)(F)C(F)(F)C(F)(F)C(F)(F)F` gave an IC50 of 3.54 µM (FABP4; ligand displacement; fluorescence; pH 7.5).
`CN(C(=O)CC(C)(C)C)[C@H]1[C@H]([C@H](O)[C@H](O)CO)OC(C(=O)O)=C[C@@H]1O` gave an IC50 of 50 µM (Sialidase-2; enzyme activity; inhibitor).
`O=C(O)C(F)(F)C(F)(F)C(F)(F)C(F)(F)C(F)(F)F` has an IC50 of 209 µM (FABP4; ligand displacement; fluorescence; pH 7.5).
With `O=c1cc(CSc2ccc(N=Cc3ccccc3Cl)cc2)occ1O` the IC50 was 2.33 µM (ACHE; enzyme activity; inhibitor; Ellman).
For `CC[C@@H](C)[C@H](NC(=O)COc1c(NC(C)=O)cc(-c2nc3ccccc3s2)cc1OC)C(=O)OC`, the IC50 was greater than 256 µM (ACHE; enzyme activity; inhibitor; Ellman).
For `CCOC(=O)c1ccc(OC(=O)CCCCCN=C(N)N)cc1`, the IC50 was 12.2 µM (Kallikrein-13 (Homo sapiens, UniProt Q9UKR3); enzyme activity; inhibitor).
The IC50 of `O=C(O)C(F)(F)C(F)(F)C(F)(F)C(F)(F)C(F)(F)C(F)(F)C(F)(F)C(F)(F)C(F)(F)C(F)(F)C(F)(F)F` is reported as 2.37 µM (Sterol carrier protein 2 (Homo sapiens, UniProt P22307); ligand displacement; fluorescence).
The IC50 of `CCc1ccccc1C=Nc1ccc(SCc2cc(=O)c(O)co2)cc1` is reported as 5.38 µM (ACHE; enzyme activity; inhibitor; Ellman).
